{
  "source": "paper PMC4300256",
  "about": "(Aquatic toxicology (Amsterdam, Netherlands), 2014)",
  "key": {"RyR1 [1]": {"target": "T1, RyR1 (Fundulus heteroclitus, UniProt A0A3Q2R0L4)", "T1 sequence (A0A3Q2R0L4 1-4852)": "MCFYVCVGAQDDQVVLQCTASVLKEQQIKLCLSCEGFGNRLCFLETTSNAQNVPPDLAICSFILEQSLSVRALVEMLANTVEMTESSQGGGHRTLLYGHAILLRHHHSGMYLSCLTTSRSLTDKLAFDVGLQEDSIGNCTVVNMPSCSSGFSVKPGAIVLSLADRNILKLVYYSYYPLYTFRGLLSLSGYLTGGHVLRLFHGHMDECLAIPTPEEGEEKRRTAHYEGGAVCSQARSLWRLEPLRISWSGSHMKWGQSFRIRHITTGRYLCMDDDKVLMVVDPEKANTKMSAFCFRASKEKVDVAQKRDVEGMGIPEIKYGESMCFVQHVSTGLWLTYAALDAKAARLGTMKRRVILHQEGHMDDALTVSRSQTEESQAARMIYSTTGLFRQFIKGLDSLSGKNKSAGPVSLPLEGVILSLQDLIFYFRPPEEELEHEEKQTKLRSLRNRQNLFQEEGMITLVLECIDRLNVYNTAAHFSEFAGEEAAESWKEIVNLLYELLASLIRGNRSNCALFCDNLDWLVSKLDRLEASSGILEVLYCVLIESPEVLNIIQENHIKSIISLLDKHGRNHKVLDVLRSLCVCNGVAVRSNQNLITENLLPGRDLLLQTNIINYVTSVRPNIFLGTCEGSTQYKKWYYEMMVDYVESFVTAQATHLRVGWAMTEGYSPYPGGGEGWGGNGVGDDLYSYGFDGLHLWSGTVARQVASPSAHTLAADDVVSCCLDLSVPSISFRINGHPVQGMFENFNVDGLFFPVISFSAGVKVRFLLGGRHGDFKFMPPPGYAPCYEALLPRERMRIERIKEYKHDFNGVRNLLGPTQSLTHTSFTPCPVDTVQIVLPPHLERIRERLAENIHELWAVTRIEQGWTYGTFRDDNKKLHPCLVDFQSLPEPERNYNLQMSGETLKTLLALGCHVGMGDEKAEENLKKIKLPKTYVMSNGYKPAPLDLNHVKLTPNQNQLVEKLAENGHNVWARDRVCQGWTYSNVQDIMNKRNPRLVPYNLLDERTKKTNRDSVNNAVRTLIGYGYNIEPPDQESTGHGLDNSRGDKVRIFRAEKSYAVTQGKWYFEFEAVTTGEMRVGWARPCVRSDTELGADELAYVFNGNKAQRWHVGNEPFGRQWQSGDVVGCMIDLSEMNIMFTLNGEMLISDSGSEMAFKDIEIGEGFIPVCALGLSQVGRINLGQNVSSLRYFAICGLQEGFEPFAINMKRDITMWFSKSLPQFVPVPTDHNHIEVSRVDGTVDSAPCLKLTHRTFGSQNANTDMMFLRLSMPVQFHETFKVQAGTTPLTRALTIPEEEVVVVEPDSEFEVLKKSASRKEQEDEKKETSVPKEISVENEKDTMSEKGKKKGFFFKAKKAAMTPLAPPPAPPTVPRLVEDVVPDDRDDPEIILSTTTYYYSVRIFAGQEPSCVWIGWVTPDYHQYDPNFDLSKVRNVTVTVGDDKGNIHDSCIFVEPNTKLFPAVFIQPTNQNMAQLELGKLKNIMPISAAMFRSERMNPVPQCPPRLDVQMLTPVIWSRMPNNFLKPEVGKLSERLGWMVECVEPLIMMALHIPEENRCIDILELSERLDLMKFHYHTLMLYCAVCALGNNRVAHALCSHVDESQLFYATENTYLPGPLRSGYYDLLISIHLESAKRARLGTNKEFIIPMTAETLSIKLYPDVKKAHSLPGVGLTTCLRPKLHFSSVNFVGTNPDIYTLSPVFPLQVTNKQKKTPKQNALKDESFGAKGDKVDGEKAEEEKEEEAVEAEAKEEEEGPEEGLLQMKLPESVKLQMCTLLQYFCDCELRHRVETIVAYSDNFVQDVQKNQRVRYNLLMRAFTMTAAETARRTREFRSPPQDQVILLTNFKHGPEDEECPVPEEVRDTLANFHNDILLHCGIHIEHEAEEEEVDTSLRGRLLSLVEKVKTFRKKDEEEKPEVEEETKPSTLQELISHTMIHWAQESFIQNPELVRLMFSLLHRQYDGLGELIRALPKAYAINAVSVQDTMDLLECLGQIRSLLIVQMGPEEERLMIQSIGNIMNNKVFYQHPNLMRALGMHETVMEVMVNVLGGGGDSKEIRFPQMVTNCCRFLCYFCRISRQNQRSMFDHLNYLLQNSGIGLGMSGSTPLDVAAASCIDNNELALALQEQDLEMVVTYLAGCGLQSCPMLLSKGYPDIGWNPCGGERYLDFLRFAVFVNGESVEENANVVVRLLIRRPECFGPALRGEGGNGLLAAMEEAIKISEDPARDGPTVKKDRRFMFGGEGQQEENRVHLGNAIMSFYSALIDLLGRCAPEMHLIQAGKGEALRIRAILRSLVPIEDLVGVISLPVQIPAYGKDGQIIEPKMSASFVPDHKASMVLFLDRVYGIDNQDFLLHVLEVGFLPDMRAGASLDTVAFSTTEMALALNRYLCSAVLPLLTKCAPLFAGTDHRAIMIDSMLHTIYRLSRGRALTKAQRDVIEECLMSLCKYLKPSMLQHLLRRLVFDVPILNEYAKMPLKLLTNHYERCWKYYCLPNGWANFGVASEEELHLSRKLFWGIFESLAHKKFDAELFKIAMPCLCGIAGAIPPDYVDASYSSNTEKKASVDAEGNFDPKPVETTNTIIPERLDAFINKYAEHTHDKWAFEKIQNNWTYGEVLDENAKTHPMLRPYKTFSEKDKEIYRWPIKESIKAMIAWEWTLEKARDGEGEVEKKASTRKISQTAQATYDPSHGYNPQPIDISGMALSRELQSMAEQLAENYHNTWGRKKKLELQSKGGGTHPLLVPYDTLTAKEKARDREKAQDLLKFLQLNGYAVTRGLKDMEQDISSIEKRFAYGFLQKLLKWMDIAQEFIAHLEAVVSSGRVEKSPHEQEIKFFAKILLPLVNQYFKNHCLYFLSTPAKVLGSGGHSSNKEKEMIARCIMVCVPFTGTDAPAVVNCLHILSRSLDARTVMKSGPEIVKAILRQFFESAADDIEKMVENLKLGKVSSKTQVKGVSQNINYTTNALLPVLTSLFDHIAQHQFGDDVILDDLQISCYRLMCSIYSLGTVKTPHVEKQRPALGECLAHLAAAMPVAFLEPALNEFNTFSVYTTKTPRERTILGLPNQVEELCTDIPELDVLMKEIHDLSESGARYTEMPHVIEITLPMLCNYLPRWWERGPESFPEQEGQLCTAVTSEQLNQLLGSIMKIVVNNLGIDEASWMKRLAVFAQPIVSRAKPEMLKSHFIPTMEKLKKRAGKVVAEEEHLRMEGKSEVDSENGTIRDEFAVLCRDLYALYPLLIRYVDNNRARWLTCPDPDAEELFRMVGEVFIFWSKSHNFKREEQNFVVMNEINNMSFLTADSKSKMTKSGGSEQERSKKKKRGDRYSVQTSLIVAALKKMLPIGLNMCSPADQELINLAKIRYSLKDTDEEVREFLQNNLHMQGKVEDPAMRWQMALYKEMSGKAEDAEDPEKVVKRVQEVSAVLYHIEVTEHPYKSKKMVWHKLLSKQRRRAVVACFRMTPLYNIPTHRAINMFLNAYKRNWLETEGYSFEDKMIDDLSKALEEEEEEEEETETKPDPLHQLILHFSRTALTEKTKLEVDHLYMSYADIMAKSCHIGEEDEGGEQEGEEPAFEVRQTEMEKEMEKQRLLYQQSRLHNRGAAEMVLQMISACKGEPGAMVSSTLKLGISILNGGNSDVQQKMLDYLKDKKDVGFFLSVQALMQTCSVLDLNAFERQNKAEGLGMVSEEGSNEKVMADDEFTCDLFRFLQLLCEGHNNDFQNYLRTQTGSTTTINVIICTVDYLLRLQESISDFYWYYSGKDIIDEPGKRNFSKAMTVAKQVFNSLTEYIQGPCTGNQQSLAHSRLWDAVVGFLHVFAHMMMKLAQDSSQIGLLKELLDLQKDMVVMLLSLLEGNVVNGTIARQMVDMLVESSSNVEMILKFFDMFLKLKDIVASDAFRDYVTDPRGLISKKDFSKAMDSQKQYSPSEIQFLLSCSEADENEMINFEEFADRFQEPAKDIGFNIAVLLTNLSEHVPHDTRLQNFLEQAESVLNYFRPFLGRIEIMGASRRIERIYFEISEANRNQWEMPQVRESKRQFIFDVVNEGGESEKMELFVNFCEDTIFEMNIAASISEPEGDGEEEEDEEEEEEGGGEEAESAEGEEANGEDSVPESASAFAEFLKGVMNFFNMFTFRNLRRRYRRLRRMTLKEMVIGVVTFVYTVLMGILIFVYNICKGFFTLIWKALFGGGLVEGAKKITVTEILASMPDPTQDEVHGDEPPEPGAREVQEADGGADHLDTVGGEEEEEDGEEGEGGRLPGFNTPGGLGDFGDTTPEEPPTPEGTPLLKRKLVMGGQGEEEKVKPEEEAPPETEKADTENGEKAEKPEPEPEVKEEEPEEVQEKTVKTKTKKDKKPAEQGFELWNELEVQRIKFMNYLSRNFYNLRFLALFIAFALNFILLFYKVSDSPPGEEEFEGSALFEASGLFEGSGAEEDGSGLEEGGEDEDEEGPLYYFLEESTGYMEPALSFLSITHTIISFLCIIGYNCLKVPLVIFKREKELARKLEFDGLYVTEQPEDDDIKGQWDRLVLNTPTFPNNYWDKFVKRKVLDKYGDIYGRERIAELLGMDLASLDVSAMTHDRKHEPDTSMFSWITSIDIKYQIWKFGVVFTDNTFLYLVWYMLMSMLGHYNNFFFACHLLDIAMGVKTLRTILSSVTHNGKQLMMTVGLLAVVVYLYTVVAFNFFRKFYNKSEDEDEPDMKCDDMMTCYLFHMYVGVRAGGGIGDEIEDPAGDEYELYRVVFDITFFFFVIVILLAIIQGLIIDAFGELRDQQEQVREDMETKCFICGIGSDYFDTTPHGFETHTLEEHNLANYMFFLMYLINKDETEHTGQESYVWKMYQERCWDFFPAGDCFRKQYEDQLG", "assay": "PCB 95 induced [^3H]Ry binding", "type": "biochemical", "conditions": "for maximum response achieved, [^3H]Ry binding: 8 nM [^3H]Ry, 50 µM CaCl2; for EC50: read-out: half-maximal effect concentration (EC50)", "outline": "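Pooled skeletal muscle microsomes, 40 µg ml−1, were incubated with 8 nM [3H]Ry and 50 µM CaCl2 in RyR buffer (pH 7.1) at 25°C for 16 h. Test compound 0.01–20 µM in 0.5% DMSO; solvent control was 0.5% DMSO. After filtration and scintillation counting, specific binding was taken as a percent of the DMSO control and fitted by sigmoidal dose-response. 2–4 biological replicates, each in triplicate or quadruplicate.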"}, "RyR1 [2]": {"target": "T1, RyR1", "assay": "Ca^2+ induced [^3H]Ry binding", "type": "biochemical", "conditions": "NBH and SC killifish; 10 nM [^3H]Ry", "outline": "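Skeletal muscle microsomes (≥4 fish pooled per population), 100 µg ml−1, with 10 nM [3H]Ry in 250 KCl/15 NaCl/20 HEPES mM buffer (pH 7.1), 25°C, 16 h. Free Ca2+ 0.25–10,000 µM set with CaCl2/EGTA. Nonspecific binding: 1000-fold unlabeled ryanodine plus 200 µM EGTA. GF/B filtration, scintillation counting. Bell-shaped curve fit. 2–4 biological replicates, each run in triplicate or quadruplicate.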"}, "RyR1 [3]": {"target": "T1, RyR1", "type": "binding", "conditions": "two-site model, estimate ± SE"}},
  "note": "Where two headings read alike, the source gives them in different places.",
  "data": [
    {"smiles": "Clc1ccc(Cl)c(-c2c(Cl)ccc(Cl)c2Cl)c1", "note": "[PCB 95]", "values": [
      {"measurement": "EC10", "setting": "RyR1 [1]; NBH killifish skeletal muscle", "value": 9.23, "unit": "nM"},
      {"measurement": "maximum response achieved, [^3H]Ry binding", "setting": "RyR1 [1]; NBH killifish skeletal muscle", "value": "301 % of the DMSO control"},
      {"measurement": "EC10", "setting": "RyR1 [1]; SC killifish skeletal muscle", "value": 4.11, "unit": "nM"},
      {"measurement": "maximum response achieved, [^3H]Ry binding", "setting": "RyR1 [1]; SC killifish skeletal muscle", "value": "248 % of the DMSO control"},
      {"measurement": "EC50", "setting": "RyR1 [1]; NBH killifish skeletal muscle, 95% CI 77.7–119.1", "value": 96.2, "unit": "nM"},
      {"measurement": "EC50", "setting": "RyR1 [1]; SC killifish skeletal muscle, 95% CI 36.6–84.6", "value": 55.6, "unit": "nM"}
    ]},
    {"smiles": "[Ca+2]", "note": "[Ca^2+]", "values": [
      {"measurement": "Ca^2+ levels leading to receptor activation", "setting": "RyR1 [2]", "value": "below 250 µM"},
      {"measurement": "Ca^2+ levels leading to receptor inactivation", "setting": "RyR1 [2]", "value": "above 500 µM"}
    ]},
    {"smiles": "CC(C)[C@@]1(O)[C@@H](OC(=O)c2ccc[nH]2)[C@@]2(O)[C@@]3(C)C[C@]4(O)O[C@@]5([C@H](O)[C@@H](C)CC[C@]35O)[C@@]2(O)[C@@]14C", "note": "[[^3H]Ry, ryanodine]", "values": [
      {"measurement": "High Affinity Bmax", "setting": "RyR1 [3]; NBH killifish skeletal muscle", "value": "1.63 ± 0.32", "unit": "pmol/mg"},
      {"measurement": "Low Affinity Bmax", "setting": "RyR1 [3]; NBH killifish skeletal muscle", "value": "6.69 ± 0.92", "unit": "pmol/mg"},
      {"measurement": "High Affinity Bmax", "setting": "RyR1 [3]; SC killifish skeletal muscle", "value": "1.47 ± 0.31", "unit": "pmol/mg"},
      {"measurement": "Low Affinity Bmax", "setting": "RyR1 [3]; SC killifish skeletal muscle, 95% CI 0.81 to 5.05", "value": "2.93 ± 1.07", "unit": "pmol/mg"}
    ]}
  ]
}
